Assay outcomes (PubChem)
This is a sample that favours compounds with a hit; in the whole collection about 1.3% have one here.
procasp7 counter = procaspase-7 activators, primary screen, counter-screen for procaspase-3 activator project, biochemical, absorbance, HTS, human. Caspase-7 (Homo sapiens), P55210. recombinant procaspase-7, Ac-DEVD-pNA absorbance 405 nm; D23A/D198A/D206A triple mutant, cannot self-cleave; scale: DMSO 0, 5 µM enzyme 100. activation, % at 8.5 µM. 330,000 compounds, 0.093% hits. AID 463210, 2010;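 active = percent activation above the screen-wide mean plus 3 SD, cut at about 25% in these data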
Target sequence (P55210 whole entry D23A/D198A/D206A): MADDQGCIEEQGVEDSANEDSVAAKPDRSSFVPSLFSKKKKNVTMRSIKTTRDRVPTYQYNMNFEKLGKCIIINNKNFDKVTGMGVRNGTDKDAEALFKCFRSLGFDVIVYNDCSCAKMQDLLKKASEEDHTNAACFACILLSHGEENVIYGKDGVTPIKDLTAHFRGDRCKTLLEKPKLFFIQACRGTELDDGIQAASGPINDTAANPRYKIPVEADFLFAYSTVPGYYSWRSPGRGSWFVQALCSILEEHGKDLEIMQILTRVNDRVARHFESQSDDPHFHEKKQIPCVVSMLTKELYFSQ
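Assay system – Uncleavable procaspase-7 mutant enzyme · Quantity – 2 µM procaspase-7 mutant as dispensed · Times – 1 h preincubation, 2 h reaction · Dosing – single nominal 8.5 µM compound dose, 0.8% DMSO final · Buffer or medium – Zinc-free 50 mM HEPES buffer, pH 7.4, with NaCl and Triton X-100 · Detection – Epi-absorbance of released pNA at 405 nm, two timepoints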
CHT PAM = CHT positive allosteric modulators, primary screen, cell-based, membrane potential dye, choline EC20; High affinity choline transporter 1 (Homo sapiens), Q9GZV3; CHT-expressing cells; active compounds read high; LV-AA mutant CHT in HEK293 cells; B-score at 10 µM; 310,000 compounds, 0.49% hits; AID 488977, 2010;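 active = initial fluorescence not abnormally high and integrated response B-score, plate-corrected, over 3 SD above library mean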
CHT block = inhibitors of human choline transporter CHT; High affinity choline transporter 1 (Homo sapiens), Q9GZV3; AID 488975, 2010; 310,000 compounds, 0.86% hits; B-score at 10 µM; CHT-expressing cells, membrane potential dye, choline response; active compounds read low;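 active = B-score over 3 SD under the library average, and starting fluorescence ratio not unusually high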;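 note: choline stimulus applied at its EC90 after an EC20 pre-addition; B-score computed on integrated fluorescence ratio after choline addition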
procasp3 activ = activators of human procaspase-3 D3A mutant, primary screen, biochemical, absorbance, PC-3 D3A mutant, single concentration; recombinant procaspase-3 D3A, Ac-DEVD-pNA absorbance 405 nm; activation, % at 8.5 µM; 330,000 compounds, 0.11% hits;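 active = activation above the mean of all tested compounds plus 3 SD, cut at about 21% in these data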;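 note: 0% = DMSO alone and 100% = DMSO wells spiked with extra 5 µM PC-3 D3A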
Target sequence (P42574 whole entry D9A/D28A/D175A): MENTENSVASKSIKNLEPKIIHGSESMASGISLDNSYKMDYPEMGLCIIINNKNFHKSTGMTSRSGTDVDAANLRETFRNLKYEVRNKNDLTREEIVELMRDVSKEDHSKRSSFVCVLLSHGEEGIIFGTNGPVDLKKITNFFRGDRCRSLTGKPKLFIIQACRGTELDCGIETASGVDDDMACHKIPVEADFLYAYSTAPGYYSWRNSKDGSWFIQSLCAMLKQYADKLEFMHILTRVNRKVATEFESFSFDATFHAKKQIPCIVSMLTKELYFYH
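Assay system – Procaspase-3 D3A mutant, all three cleavage aspartates alanine · Controls – DMSO-only low control, 5 µM PC-3 D3A high control · Schedule – 1 h compound preincubation, 2 h substrate hydrolysis at 25 °C · Signal – 405 nm absorbance of p-nitroaniline, reads at 0 and 120 min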
CHT block conf = CHT inhibitors, confirmation, cell-based, membrane potential dye, duplicate. CHT-expressing cells, choline membrane potential dye; LV-to-AA substituted CHT, HEK293 cells. 2,400 compounds, 70% hits. CHT activity remaining % of control (active compounds read low), % at 10 µM. shares compounds with CHT block. AID 493221, 2011;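 active = choline transporter activity left, mean of duplicates at 10 µM, below buffer-only control mean minus 3 SD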;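 note: depolarization triggered by choline at its EC90 following an EC20 pre-addition; 0% = hemicholinium-3 full block and 100% = buffer-only control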
HEK293 MPD ctr = membrane potential effects in parental HEK293, counter-screen for CHT inhibitor project, cell-based, membrane potential dye; shares compounds with CHT block; choline response; active = decrease or increase beyond buffer ±3SD; membrane potential ratio readout (active if shifted either direction beyond buffer ±3SD; no single direction) at 10 µM; 2,400 compounds, 4% hits;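 note: parental cells lack the transporter so any hit is non-specific; ratio is peak minus trough fluorescence over baseline after EC90 choline challenge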
Starred values were filed as active, the others as inactive; i = inactive; / = not tested or not shown.

SMILES	procasp7 counter	CHT PAM	CHT block	procasp3 activ	CHT block conf	HEK293 MPD ctr
CN(C)S(=O)(=O)c1cccc(NC(=S)NC23CC4CC(CC(C4)C2)C3)c1	4	i	i	3	/	/
CCOC(=O)C/C(C)=N/NC(=O)CNc1cccc(Cl)c1C	3	i	i	0	/	/
CC(C)(C)n1ncc2c(=O)n(CC(=O)c3ccccc3)cnc21	2	i	i	-4	/	/
O=[N+]([O-])c1ccc2oc(C(O)c3cccc(Cl)c3)cc2c1 (stereo unspecified)	13	i	i	0	/	/
CCOC(=O)C1=C(N)Oc2cc(C)n(CCc3ccc(OC)c(OC)c3)c(=O)c2C1c1cccnc1 (stereo unspecified)	10	i	i	4	/	/
CC(C)c1ccc(NC(=O)CSc2nc3ccccc3nc2N2CCCC2)cc1	-4	i	i	0	/	/
O=C(N/N=C/C1CC=CCC1)c1cc(-c2cccnc2)nc2ccccc12 (stereo unspecified)	6	i	-11*	11	14%*	i
Cc1ccc(-c2csc3ncnc(N4CCN(C)CC4)c23)cc1C	-8	i	-11*	10	48%*	i
Cn1cc(/C=C2\SC(=O)N(c3ccccc3)C2=O)c2ccccc21	-4	i	-6.5*	2	i	i
COc1ccc2c(c1)c(C(=O)CN1CCN(c3ccccc3)CC1)c(C)n2C	-8	i	i	-7	/	/
CC1CCCN(CCCNC(=O)c2ccc3c(c2)N(Cc2ccccc2F)C(=O)c2ccccc2S3(=O)=O)C1 (stereo unspecified)	8	i	-7.1*	12	35%*	i
CC(Oc1ccc(Cl)cc1Cl)C(=O)NC1=NN(c2ccccc2)C(=O)C1 (stereo unspecified)	-8	i	-6.3*	-10	39%*	i
CN(C)C(/C=C/Nc1ccc(C#N)cc1)=C(C#N)C#N	5	i	i	-1	/	/
O=C(Nc1cccc(S(=O)(=O)NC2=NCCCCC2)c1)C1COc2ccccc2O1 (stereo unspecified)	8	i	i	6	/	/
CN(C(=O)CSc1nc2ccccc2c(=O)n1-c1ccc(F)cc1F)C1CCS(=O)(=O)C1 (stereo unspecified)	-12	/	/	-2	/	/
CC(C)CC(c1nnnn1C1CCCC1)N1CCN(C(=O)c2ccco2)CC1 (stereo unspecified)	-4	i	i	-4	/	/
Cc1cc(C)cc(OCC(O)CN2CCC(CN3C(=O)c4cccc5cccc(c45)C3=O)CC2)c1 (stereo unspecified)	2	i	-5.5*	1	58%*	i
O=C(Nc1c2c(nc3c1CCC3)CCCC2)c1ccccn1	-5	i	i	5	/	/
CCCc1nc2nc(C)c(NS(=O)(=O)c3ccc([N+](=O)[O-])cc3)c(=O)n2[nH]1	-17	i	i	-9	/	/
CC(C)Cn1c(N)c(C(=O)COC(=O)CCNS(=O)(=O)c2ccccc2)c(=O)n(C)c1=O	3	i	-6.3*	7	38%*	i
O=C(CSc1nc2ccccc2c(=O)n1-c1ccccc1)NCC1CCCO1 (stereo unspecified)	-11	i	i	0	/	/
COc1cc(NC2CCCCC2O)c2nc(-c3ccc(Cl)cc3)ccc2c1 (stereo unspecified)	0	i	-8.4*	2	49%*	i
O=C(O)CC(NC(=O)C1c2ccccc2Oc2ccccc21)c1ccc(OC2CCCC2)cc1 (stereo unspecified)	-1	i	-5.2*	1	i	i
O=C(/C=C/c1cn(-c2ccccc2)nc1-c1cccs1)NCCN1CCOCC1	6	i	-7.1*	0	i	i
C[n+]1ccccc1COc1ccc(C(C)(C)C)cc1	-4	i	-7.3*	-8	34%*	i
SMILES	procasp7 counter	CHT PAM	CHT block	procasp3 activ	CHT block conf	HEK293 MPD ctr
Cc1nn(C)cc1CN1CCCC(C(=O)c2ccc(-c3ccccc3)cc2)C1 (stereo unspecified)	-1	i	i	4	/	/
C(=N\Nc1nc2ccccc2[nH]1)/c1ccncc1	6	i	i	-1	/	/
Cc1ccc[n+](CC(=O)c2ccc(Cl)cc2)c1	-7	i	-11*	1	5.6%*	i
O=C(O)c1ccccc1NS(=O)(=O)c1ccc2c3c(cccc13)C(=O)N2	4	i	i	6	/	/
O=c1cc(-c2ccc(O)cc2)oc2c1ccc1ccccc12	4	/	/	-8	/	/
CCN(CC)S(=O)(=O)c1ccc(Cl)c(C(=O)N2CCc3ccccc32)c1	-12	i	i	-2	/	/
CCN(CC(=O)Nc1ccc(NC(C)=O)cc1)C(=O)CSCc1c(C)noc1C	10	i	i	6	/	/
Cc1cc(-n2ccnc2)n2c(nc3ccccc32)c1C#N	5	i	i	-3	/	/
Cc1ccc(NC(=S)Nc2ccc3[nH]c(=O)[nH]c3c2)cc1C	-11	i	-6.9*	-17	63%*	i
CN(Cc1nc(-c2ccncc2)no1)S(=O)(=O)c1ccc(Br)cc1	3	i	-8*	2	i	i
COc1ccccc1CC(=O)NC1CCCc2ccccc21 (stereo unspecified)	-6	i	i	3	/	/
O=C(C[n+]1cccc2ccccc21)c1ccc(Br)cc1	6	i	-9.3*	1	26%*	i
O=C(N/N=C/c1sc2ccccc2c1O)c1ccccc1	-4	i	-20*	-5	-81%*	-55*
CCN1CCn2c3c(c4cccc(C)c42)CCCC31 (stereo unspecified)	-16	i	-11*	-5	36%*	i
COc1ccc(-c2cc(C(=O)O)c3c(C)nn(-c4ccccn4)c3n2)cc1	16	i	i	4	/	/
CCC(C)(C)NC(=O)C(c1ccccc1F)N(Cc1ccco1)C(=O)c1csnn1 (stereo unspecified)	-1	i	-5*	2	i	i
Cc1cc(C)nc(SCc2cc(=O)c(OC(=O)c3cc([N+](=O)[O-])ccc3Cl)co2)n1	-5	i	-7.4*	-2	28%*	i
Cc1ccc(S(=O)(=O)N(C)C)cc1NC(=O)COC(=O)Cc1ccsc1	5	i	i	-1	/	/
CCOC(=O)c1c(NC(=O)COC(=O)Cc2ccccc2[N+](=O)[O-])sc(C(=O)N(C)C)c1C	-2	i	i	6	/	/
